Experiment [1] has as its system HL-60. Put plainly: Induction of apoptosis by the compound in human HL-60 cell line after 24 hours. In kind it is functional, cell-based. The note with it: HL-60, 24 h. In short, it runs like this: (§1)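 Cultures were exposed under optimal conditions to 16–1000 µM compound, or control medium, for the stated time. Cells were stained with acridine orange, and over 600 cells were counted by fluorescence microscopy. AC50 is the concentration giving 50% apoptosis, from three or more experiments (some are the mean of two).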

Experiment [2] deals with HL-60. Briefly: Induction of apoptosis by the compound in human HL-60 cell line after 72 hours. The conditions noted are these: HL-60, 72 h. In kind it is functional, cell-based. In short, it runs like this: as §1
Experiment [3] concerns U-937. Briefly: Induction of apoptosis by the compound in human U937 cell line after 24 hours. In kind it is functional, cell-based. The conditions noted are these: U-937, 24 h. In short, it runs like this: as §1
Experiment [4] relates to HL-60. Put plainly: Cytotoxicity in human HL-60 cell line after 24 hours. Format: functional. The conditions noted are these: HL-60, 24 h. Put shortly:
(§2)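 Cells held in optimal culture conditions were exposed to test agent at 16 to 1000 µM, or control medium, for the stated time. Viability was scored by trypan blue exclusion. CC50 is the concentration giving 50% toxicity, from three or more experiments (some values are the mean of two).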

The subject of experiment [5] is MOLT-3. Briefly: Induction of apoptosis by the compound in human Molt-3 cell line after 24 hours. Format: functional, cell-based. The note with it: MOLT-3, 24 h. Put shortly: as §1
For experiment [6], the system named is HL-60. Put plainly: Induction of apoptosis by the compound in human HL-60 cell line after 48 hours. In kind it is functional, cell-based. The note with it: HL-60, 48 h. In short, it runs like this:
as §1

In experiment [7] the test system is MOLT-3. Put plainly: Cytotoxicity in human Molt-3 cell line after 48 hours. The note with it: MOLT-3, 48 h. Format: functional. In short, it runs like this: as §2
The test system of experiment [8] is MOLT-3. Put plainly: Cytotoxicity in human Molt-3 cell line after 24 hours. Format: functional. The note with it: MOLT-3, 24 h. Put shortly:
as §2

Experiment [9] deals with HL-60. Briefly: Cytotoxicity in human HL-60 cell line after 48 hours. In kind it is functional. The conditions noted are these: HL-60, 48 h. Put shortly:
as §2

Experiment [10] has as its system U-937. Put plainly: Cytotoxicity in human U937 cell line after 24 hours. In kind it is functional. The conditions noted are these: U-937, 24 h. In short, it runs like this: as §2
The test system of experiment [11] is U-937. Briefly: Cytotoxicity in human U937 cell line after 48 hours. In kind it is functional. The note with it: U-937, 48 h. In short, it runs like this: as §2
Experiment [12] has as its system U-937. Briefly: Induction of apoptosis by the compound in human U937 cell line after 72 hours. Format: functional, cell-based. The conditions noted are these: U-937, 72 h. Put shortly:
as §1

Experiment [13] concerns U-937. Put plainly: Cytotoxicity in human U937 cell line after 72 hours. Format: functional. The conditions noted are these: U-937, 72 h. In short, it runs like this: as §2
In experiment [14] the test system is HL-60. Briefly: Cytotoxicity in human HL-60 cell line after 72 hours. In kind it is functional. The conditions noted are these: HL-60, 72 h. Put shortly: as §2
The test system of experiment [15] is MOLT-3. Put plainly: Induction of apoptosis by the compound in human Molt-3 cell line after 48 hours. The note with it: MOLT-3, 48 h. Format: functional, cell-based. In short, it runs like this:
as §1

Experiment [16] concerns U-937. Put plainly: Induction of apoptosis by the compound in human U937 cell line after 48 hours. In kind it is functional, cell-based. The note with it: U-937, 48 h. In short, it runs like this: as §1
Experiment [17] has as its system MOLT-3. Briefly: Cytotoxicity in human Molt-3 cell line after 72 hours. Format: functional. The note with it: MOLT-3, 72 h. In short, it runs like this:
as §2

The test system of experiment [18] is MOLT-3. Briefly: Induction of apoptosis by the compound in human Molt-3 cell line after 72 hours. In kind it is functional, cell-based. The note with it: MOLT-3, 72 h. In short, it runs like this: as §1

Structures are written as SMILES.

What is called AC50 is the concentration at which the activity in the assay is half-maximal. By CC50 is commonly meant the concentration that lowers cell viability or growth by half. Read a high CC50 as lower toxicity to the cells. In the case of `CCOP(=O)(CC1CC(n2ccc(N)nc2=O)ON1C)OCC` (configuration not stated), the half-maximal activity concentration (AC50) in the experiment on HL-60 [1], in the experiment with HL-60 [2], in the experiment with U-937 [3], in the experiment with MOLT-3 [5], in the experiment on HL-60 [6] and in the experiment on U-937 [12] was more than 1000 µM throughout. Besides, the half-maximal activity concentration (AC50) in the experiment with MOLT-3 [15], with U-937 [16] and in the experiment with MOLT-3 [18] was more than 1000 µM in each case. The CC50 in the experiment on HL-60 [4], in the experiment with MOLT-3 [7], with MOLT-3 [8], in the experiment on HL-60 [9], with U-937 [10] and with U-937 [11] was more than 1000 µM in each case. The CC50 in the experiment with U-937 [13], in the experiment on HL-60 [14] and in the experiment with MOLT-3 [17] was more than 1000 µM throughout.
Take `CCOP(=O)(CC1CC(n2cc(C)c(=O)[nH]c2=O)ON1C)OCC` (configuration not stated): the half-maximal activity concentration (AC50) in the experiment on HL-60 [1], with HL-60 [2], in the experiment on U-937 [3], with MOLT-3 [5], in the experiment on HL-60 [6] and in the experiment on U-937 [12] was more than 1000 µM each time. The half-maximal activity concentration (AC50) in the experiment with MOLT-3 [15], in the experiment with U-937 [16] and with MOLT-3 [18] was more than 1000 µM throughout. In addition, the CC50 with HL-60 [4], with MOLT-3 [7], with MOLT-3 [8], in the experiment with HL-60 [9], in the experiment with U-937 [10] and with U-937 [11] was more than 1000 µM each time. Further, the cytotoxic concentration (CC50) in the experiment on U-937 [13], in the experiment with HL-60 [14] and in the experiment on MOLT-3 [17] was more than 1000 µM each time.
`CCOP(=O)(CC1CC(n2cc(F)c(=O)[nH]c2=O)ON1C)OCC` (configuration not stated): the AC50 with HL-60 [1] was 250 µM; in the experiment on MOLT-3 [5], 457 µM; in the experiment with HL-60 [6] it was 151 µM; in the experiment with MOLT-3 [15] it was 277 µM; in the experiment on MOLT-3 [18], 170 µM. Further, the cytotoxic concentration (CC50) was more than 1000 µM in the experiment on HL-60 [4]; 197 µM in the experiment on MOLT-3 [7]; 247 µM in the experiment on MOLT-3 [8]; 457 µM in the experiment on HL-60 [9]; 408 µM with HL-60 [14]; 141 µM in the experiment on MOLT-3 [17].

Source of the values: ChEMBL document CHEMBL1144407, “Synthesis of phosphonated carbocyclic 2'-oxa-3'-aza-nucleosides: novel inhibitors of reverse transcriptase” (J Med Chem, 2005).
